Article PMC7616001 (Journal of medicinal chemistry, 2022)
“Also recorded” adds a separate entry of the source.

Experiments:
A2780cis = experiment: MTT assay, 72 h continuous exposure, cisplatin-resistant A2780Cis cells; format: cell-based, human
Method in brief: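 Ovarian lines grown in RPMI with 10% FBS and 1% penicillin/streptomycin; A2780Cis kept on 2 μM cisplatin 3 days each week. HeLa grown in DMEM with the same supplements. 3 × 10^3 cells/well, overnight, then serial dilutions of DMSO stocks (final DMSO ≤0.1%); cisplatin stock in PBS. 72 h continuous exposure, MTT 0.5 mg/mL 3 h, formazan in DMSO, A570 normalised to untreated. IC50 from curves; ≥3 independent experiments.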

HeLa = experiment: 24 h MTT assay, HeLa cells; format: cell-based, human; conditions: read-out: IC50/24h
Method in brief: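 HeLa in DMEM with 10% FBS and 1% penicillin/streptomycin, 3 × 10^3 cells/well, grown overnight. Fresh DMSO stocks (Ru content confirmed by ICP‑MS) serially diluted in medium; final DMSO ≤0.1%. 24 h exposure, then MTT 0.5 mg/mL for 3 h. Formazan dissolved in DMSO, A570 read and normalised to untreated wells. IC50 taken from dose–response curves; ≥3 independent experiments of 3 or 6 replicates.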

HeLa cells [1] = experiment: Whole cell uptake by ICP-MS; format: cell-based, human; conditions: 10 μM
Method in brief: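 2 × 10^6 cells per 60 mm plate, grown overnight. Incubated 4 h in fresh medium containing 10 μM test compound. Washed three times with PBS, detached with trypsin and counted for per‑cell metal uptake.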

[2] = Stability in DMSO and aqueous media by 1H NMR; format: physicochemical; conditions: up to 48 h
Method in brief: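 About 2 mM test compound in DMSO-d6 was mixed with 666 mM NaCl in D2O to give 100 mM NaCl final in DMSO/D2O (85/15, v/v). 1H NMR spectra were recorded at regular intervals up to 48 h.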

zebrafish embryos = experiment: Zebrafish embryo toxicity and viability analysis; format: in vivo, zebrafish (Danio rerio)
Method in brief: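 Wild‑type embryos, ten per 5 mL E3. Test compound at final 20, 30 or 40 μM, diluted from a 5 mM DMSO stock; DMSO vehicle at 10 μL/mL. Exposure from 26 hpf to 72 hpf at 28 °C, then scored for viability and morphology.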

HeLa cells [3] = experiment: Intracellular distribution between nucleus and cytoplasm, ICP-MS; format: cell-based, human; conditions: 10 μM, 24 h exposure
Method in brief: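 5 × 10^6 HeLa per 100 mm plate, grown overnight. Exposed 24 h to 10 μM test compound, with 10 μM cisplatin as comparator. PBS‑washed, trypsinised, counted. Nuclear and cytoplasmic fractions isolated with a commercial kit. Protein measured by BCA assay, metal by ICP‑MS. Three experiments of ≥3 replicates.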

[4] = tested on: O2•− radicals in HeLa cells; experiment: Flow cytometric quantification of superoxide radicals with DHE probe; format: cell-based, human; conditions: 10 μM, 4 h
Method in brief: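 HeLa seeded at 0.75 × 10^6 cells per six‑well plate well, grown overnight, then treated 4 h at 10 μM. Cells trypsinised, washed with ice‑cold PBS and spun at 1200 rpm, 5 min, 4 °C. Probe‑stained cells analysed by flow cytometry, approximately 20,000 cells per sample.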

HeLa cells [5] = experiment: Annexin-V/PI dual staining flow cytometry; format: cell-based, human; conditions: 24 h
[6] = tested on: IRE1α, ATF6, p-elF2α, unfolded proteins in HeLa cells; experiment: Western blot of polyubiquitinated proteins and ER-stress marker proteins; format: cell-based, human; conditions: 24 h
Method in brief: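 HeLa cells, about 2 × 10^6 at 80–90% confluency, were treated for 24 h with test compound at 10, 20 or 40 μM, with celastrol as positive control. RIPA lysates with protease inhibitors were heated in Laemmli buffer (90 °C, 10 min), resolved on 10/12% SDS-PAGE and transferred to PVDF. Membranes were blocked in 2% milk and probed overnight at 4 °C with primary antibodies (1:1000), then with HRP secondary antibodies.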

[7] = tested on: PARP, p53, cleaved caspase 3 in HeLa cells; experiment: Western blot of apoptosis-related marker proteins; format: cell-based, human; conditions: 24 h
Method in brief: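 ~2 million HeLa per 60 mm dish, grown to 80–90% confluency, treated 24 h at 10, 20 or 40 μM. Lysed in RIPA buffer with protease inhibitors. Membranes blocked with 2% skim milk in 0.1% Tween 20 for 30 min. Primary antibody 1:1000 overnight at 4 °C; HRP secondary antibody.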

[8] = tested on: RIP1 and RIP3 in HeLa cells; experiment: Western blot of necroptosis marker proteins; format: cell-based, human; conditions: 24 h
Method in brief: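 Western blot for RIP1/RIP3: about 2 × 10^6 HeLa cells at 80–90% confluency were given test compound (10, 20, 40 μM) for 24 h, with shikonin as a reference necroptosis inducer. Cells were lysed in RIPA with protease inhibitors and run on 10/12% SDS-PAGE, then transferred to PVDF. Membranes were blocked in 2% milk, probed with primary antibody (1:1000, overnight, 4 °C), then with HRP secondary antibody (0.75:1000).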

[9] = tested on: MEF-Bax/Bak^+/+ and MEF-Bax/Bak^−/− cell lines; experiment: Cytotoxicity in MEF-Bax/Bak+/+ versus MEF-Bax/Bak−/− cells; format: cell-based, murine

SMILES: Cc1ccc(C(C)C)cc1.O=C(C=C([O-])C(F)(F)F)[c-]1cccc1.[Cl-].[Fe+2].[Ru+2].c1cc[cH-]c1 [Compound 1, [(η^6-p-cymene)Ru(1,1,1-trifluoro-4-oxo-4-ferrocenyl-but-2-en-2-olate)Cl]]
- RF (A2780) (A2780cis; RF = IC50 in A2780Cis/IC50 in A2780): 1.2
- IC50 (A2780cis; read-out: IC50 A2780cis, 72 h continuous exposure, MTT assay): 3.1 ± 0.1 µM
- IC50 (HeLa): 38 ± 3 µM
- fold higher accumulation than 3 (HeLa cells [1]; 4 h): 3.5 fold
- times lower cellular accumulation compared to 4 (HeLa cells [1]; 4 h): 1.6 times
- whole cell uptake (HeLa cells [1]; 4 h): 57 ± 9.7 pmol/10^6 cells
- whole cell uptake (HeLa cells [1]; 4 h exposure): 57.0 ± 9.7 picomole Ru/10^6 cells
- stability in DMSO [2]: no change was detected in the ^1H NMR spectrum up to 48 h
- stability in DMSO-d6/D2O containing 100 mM NaCl [2]: no significant spectral changes were observed up to 48 h
- morphology / visible toxic effects on embryos (zebrafish embryos; 72 hpf, up to 40 μM): morphologically indistinguishable from untreated control embryos; also recorded: did not show any visible toxic effects
- animal viability at 72 hpf (zebrafish embryos; treated at 26 hpf, even at 40 μM dose): 100%
- metal content in nuclear fraction relative to cytoplasmic fraction (HeLa cells [3]): ~ 2.5 times
- level of O2•− radicals relative to untreated control [4]: ~ 19 fold
- AV^−/PI^+ cells (necrosis) (HeLa cells [5]; 10 μM): 9%
- AV^−/PI^+ cells (necrosis) (HeLa cells [5]; 20 μM): 15.4%
- unfolded (polyubiquitinated) proteins ([6]; 10-40 μM): dose-dependent upregulation of unfolded proteins
- IRE1α and ATF6 levels [6]: significant upregulation of both IRE1α and ATF6
- p-elF2α level (PERK arm) [6]: did not increase the level of the downstream protein p-elF2α
- apoptosis markers (PARP cleavage, p53, cleaved caspase 3) ([7]; cisplatin 10 μM, 1 at 1/4 × IC50 to IC50): none of these apoptosis markers were upregulated
- PARP level ([7]; western blot): significant upregulation of PARP
- expression level of RIP1 and RIP3 [8]: increased the expression level of RIP1 and RIP3
- IC50 in MEF-Bax/Bak^−/− compared to MEF-Bax/Bak^+/+ cells [9]: statistically similar
